# Screening data deposited in PubChem by several laboratories.
# KCNQ1 block = inhibitors of human KCNQ1 potassium channel. CHO-K1 KCNQ1, FluxOR thallium flux fluorescence; stronger effect = higher value. B-score at 10 µM. 1.3% of 310,000 active. AID 2642;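 active means compounds whose thallium flux B-score, printed positive for inhibition, exceeds three library SD while starting fluorescence stays within three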;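 further: channel opened by potassium depolarization with thallium stimulus after 20 min compound exposure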
# Target sequence (P51787 whole entry, looked up): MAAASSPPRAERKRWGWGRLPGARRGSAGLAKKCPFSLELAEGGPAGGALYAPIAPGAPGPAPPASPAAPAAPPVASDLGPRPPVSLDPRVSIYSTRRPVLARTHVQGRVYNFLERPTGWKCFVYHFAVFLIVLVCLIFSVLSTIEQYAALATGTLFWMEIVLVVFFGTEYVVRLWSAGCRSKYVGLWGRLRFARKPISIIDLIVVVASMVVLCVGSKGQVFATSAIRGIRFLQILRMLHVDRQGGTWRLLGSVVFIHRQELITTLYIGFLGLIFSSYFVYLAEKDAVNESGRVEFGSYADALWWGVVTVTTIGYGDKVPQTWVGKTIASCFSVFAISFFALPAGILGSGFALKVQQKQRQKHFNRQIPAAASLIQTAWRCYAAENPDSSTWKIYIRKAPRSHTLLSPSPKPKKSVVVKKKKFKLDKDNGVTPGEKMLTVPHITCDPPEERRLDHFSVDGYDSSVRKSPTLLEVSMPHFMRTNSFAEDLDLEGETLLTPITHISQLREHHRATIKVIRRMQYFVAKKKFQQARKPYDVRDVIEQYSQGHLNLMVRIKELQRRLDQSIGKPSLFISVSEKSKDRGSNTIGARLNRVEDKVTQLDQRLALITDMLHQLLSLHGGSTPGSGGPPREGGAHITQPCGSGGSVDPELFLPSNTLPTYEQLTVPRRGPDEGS
# Cl transport mod = KCC2 (human) Cl- transport modulation. KCC2 cells, thallium flux FluoZin-2 fluorescence. B-score of Tl+ flux slope (higher = more flux/activation; lower = inhibition) at 10 µM. 2.2% of 190,000 active. AID 1456;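 active means thallium flux slope and its plate-corrected score both differing from the plate sample mean at a set confidence after two filtering rounds, in either direction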;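 further: slope of fluorescence scaled to starting intensity during 10 to 20 s after thallium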
# hERG rescue = shields human hERG channel from block by proarrhythmic agents; activation (rescue from dofetilide block), less the hit threshold, % at 10 µM; Q12809; 0.51% of 310,000 active; AID 1511; CHO-hERG, FluxOR thallium flux, dofetilide IC70 present;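 active means activation above the mean of controls blocked by dofetilide plus 5 SD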;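 further: thallium influx through hERG after potassium depolarization seen as dye fluorescence rise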
# SUMO Mot1 rescue = blocks SUMOylation pathway, rescuing yeast Mot1-301 growth; S. cerevisiae Mot1-301 growth rescue, ATP luminescence, 38.5C; percent above DMSO median, 100 means doubled; growth rescue, % at 18.8 µM; 1% of 320,000 active;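 active means every valid replicate shows activation above 250% relative to neutral control wells; inactive means the rest, any valid replicate at or below 250%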;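 further: OY570 slx delta 5 strain wells were the positive control but not used for scaling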
# AI-2 QS modul = Vibrio harveyi AI-2 quorum sensing modulation. Vibrio harveyi JMH597 AI-2 luminescence/OD600 ratio, 9 h; stronger effect = lower value; strain lacks LuxN and CqsS sensors; 0 = neutral-control median. activity change, % at 7.5 µM. 0.4% of 300,000 active. AID 2094; in the data active means activity change below about -75%, passing the limit was not always enough; inconclusive means no clear call, values can overlap the other calls;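 further: luminescence divided by OD600 gain over 9 h not by final OD600 alone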
# KCNQ1 pot = potentiators or activators of human KCNQ1 potassium channel. P51787. CHO-K1 KCNQ1, thallium flux FluxOR fluorescence; stronger effect = higher value. B-score at 10 µM. 0.35% of 310,000 active;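 active means fluorescence ratio B-score, a plate-corrected score, at least three library SD, with initial intensity B-score within 5 SD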
#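 assay system = CHO-K1 cells stably expressing KCNQ1 | medium = assay buffer, equal DMSO in all wells | timing = 37 °C overnight plating, 90-min dark dye load, 20-min compound pretreatment | measured by = kinetic FluxOR thallium fluorescence, 10-s 1-Hz baseline, 110-s post-stimulus read | measure = fluorescence change relative to baseline, converted to B score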
# KCC2 sec1 = KCC2 (human) modulation, secondary assay; 15% of 3,700 active; AID 1713; normalised thallium flux (F/F0 slope) at 10 µM; shares compounds with Cl transport mod; HEK293-KCC2, thallium flux, FluoZin2 fluorescence; stronger effect = higher value;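 active means thallium flux slope above the same plate's solvent-only control mean plus 3 SD; inconclusive means the two replicate wells disagree; inactive means no significant difference from solvent-only control wells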
# KCC2 bumet counter = bumetanide-insensitive thallium flux in KCC2 cells with ouabain, counter-screen | 49% of 3,700 active | shares compounds with Cl transport mod | normalized thallium flux at 10 µM | HEK293-KCC2 + bumetanide/ouabain, thallium flux FluoZin2; stronger effect = higher value;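 active means thallium entry rate above the same plate's blocked-transporter control wells by more than 3 SD; inconclusive means the two repeat wells disagree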;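 further: raw slope of fluorescence over initial fluorescence between 10 and 20 s after thallium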
# KCC2 sec2 = confirmation of human KCC2 transport modulators; shares compounds with Cl transport mod; HEK293-KCC2, thallium flux FluoZin2 fluorescence; actives lie on both sides; F/F0 rise rate, 10–20 s post-thallium; normalized thallium flux at 10 µM; 23% of 3,700 active; AID 1715;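 active means thallium flux slope more than 3 SD above or below the plate's solvent-only control mean, mostly below; inconclusive means the two repeat wells disagreed; inactive means no significant shift from solvent-only controls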;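 further: raw slope with 0.1% DMSO as baseline and bumetanide as block control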
# HEK counter1 = parental HEK flux effect, counter-screen; shares compounds with Cl transport mod; HEK293 parental cells, thallium flux FluoZin2, ouabain; baseline-ratio fluorescence slope, 10–20 s after thallium; thallium flux rate (normalised fluorescence) at 10 µM; 46% of 3,700 active; AID 1716;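 active means thallium flux rate significantly above the same plate's solvent-only control wells, beyond their mean plus 3 SD; inconclusive means the two replicate wells gave conflicting results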
# KCC2 ouabain = confirmation of human KCC2 modulators with ouabain. HEK293-KCC2, thallium flux FluoZin2 fluorescence; bidirectional: low = inhibitor, high = activator. raw Tl+ flux slope (below DMSO = inhibition, above = activation) at 10 µM. 48% of 3,700 active. shares compounds with Cl transport mod. AID 1717;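 active means thallium flux slope beyond 3 SD from same-plate DMSO control mean in most replicates, usually higher, sometimes lower; inconclusive means repeat tests gave conflicting results; inactive means no significant difference from controls in most replicates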;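 further: slope of initial-normalized fluorescence between seconds 10 and 20 after thallium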
# HEK counter2 = counter-screen for KCC2 modulators: effect in parental HEK293 cells. thallium flux FluoZin-2 fluorescence slope. shares compounds with Cl transport mod. thallium flux slope at 10 µM. 33% of 3,700 active;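 active means thallium flux slope above the same plate's solvent-control mean plus 3 SD in both duplicate wells; inconclusive means duplicate wells that disagreed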;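 further: run without ouabain in cells lacking the KCC2 cotransporter; slope of fluorescence scaled to its starting value between 10 and 20 s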
# An asterisk follows results filed as active; i = inactive; u = inconclusive; x = not tested or not shown. An excerpt weighted towards active compounds, which were near 4.2% of everything screened.
SMILES,KCNQ1 block,Cl transport mod,hERG rescue,SUMO Mot1 rescue,AI-2 QS modul,KCNQ1 pot,KCC2 sec1,KCC2 bumet counter,KCC2 sec2,HEK counter1,KCC2 ouabain,HEK counter2
O=C(COc1cccc2ccccc12)NNC(=O)c1cnccn1,i,-0.2,-11.7,-13.5,45.2,i,x,x,x,x,x,x
CC(C)c1ccc(/C=N/NC(=O)c2ccccc2Cl)cc1,i,-4.43*,-14.9,21.7,u,i,0.00541,0.00501,0.0237*,0.00715,u,0.0101
Nc1ccc(C(=O)OCC(=O)N2CCc3ccccc3C2)cc1[N+](=O)[O-],i,-5.94*,-10.3,-11.9,38.6,i,0.00566,0.0058,0.0273*,u,0.012*,0.0103
O=C(NC(=S)NC1CCCC1)c1ccccc1Br,i,8.79*,-3.3,6.0,7.3,i,0.013*,0.0548*,0.0369,0.0218*,u,0.0149*
O=C(NC1(Cc2ccccc2)CCN(CCCc2ccccc2)C1=O)c1ccccc1 (configuration not stated),x,x,x,11.3,x,x,x,x,x,x,x,x
Cc1cc(NC(=O)CSc2ccc(-c3ccc(F)cc3)nn2)no1,i,-5.24*,3.1,7.5,2.7,i,0.00647,0.00503,0.0247*,0.00706,u,0.0101
